TDP2 absorb – blocks human TDP2 phosphodiesterase activity; O95551; recombinant TDP2, T5PNP hydrolysis, p-nitrophenol absorbance 415 nm; inhibition, % at 12.8 µM; 0.34% of 370,000 active;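 active = inhibition above the mean of all tested compounds plus 3 SD, set per campaign, cut at about 25% in these data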
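test system = human TDP2 enzyme | input = TDP2 enzyme at 120 nM final | medium = 50 mM Tris-HCl pH 7.5 with Mg2+, KCl, DTT, BSA | also added = T5PNP substrate, 5 mM | times = 2 h at 37 °C | technique = epi absorbance | benchmarks = high control without enzyme, low control DMSO plus TDP2 | replication = each compound tested once, singlicate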
LEDGF integ inh – blocks HIV-1 LEDGF/p75-dependent DNA integration | TR-FRET IN-LEDGF/p75 DNA integration, Eu/Cy5 | inhibition, % at 3.7 µM | 0.64% of 370,000 active;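 active = inhibition above the screen-wide mean plus 3 SD, cut at about 13% in these data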;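 also: signal is the Cy5 over europium emission ratio at 671 and 618 nm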
SIAE primary – human SIAE inhibition, primary screen; 0.69% of 370,000 active; Q9HAT2; SIAE FP-Rh probe binding, fluorescence polarization; inhibition, % at 9.66 µM;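 active = inhibition above a cutoff: mean of compounds within the control limits plus 3 SD of those, cut at about 17% in these data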
PRMT1 inh – inhibitors of human PRMT1; AID 652257; inhibition, % at 2.79 µM; recombinant PRMT1, activity-based probe fluorescence polarization; Q99873; 1.3% of 370,000 active;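 active = inhibition above about 21% made by adding two undisclosed values, limit read from the data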
MBD2 DNA inh – inhibitors of human MBD2 binding to methylated oligonucleotide; AID 686964; Q9UBB5; TR-FRET; inhibition, % at 4.4 µM; 0.31% of 370,000 active; in the data active = inhibition above about 13%
Target sequence (Q9UBB5 whole entry, looked up): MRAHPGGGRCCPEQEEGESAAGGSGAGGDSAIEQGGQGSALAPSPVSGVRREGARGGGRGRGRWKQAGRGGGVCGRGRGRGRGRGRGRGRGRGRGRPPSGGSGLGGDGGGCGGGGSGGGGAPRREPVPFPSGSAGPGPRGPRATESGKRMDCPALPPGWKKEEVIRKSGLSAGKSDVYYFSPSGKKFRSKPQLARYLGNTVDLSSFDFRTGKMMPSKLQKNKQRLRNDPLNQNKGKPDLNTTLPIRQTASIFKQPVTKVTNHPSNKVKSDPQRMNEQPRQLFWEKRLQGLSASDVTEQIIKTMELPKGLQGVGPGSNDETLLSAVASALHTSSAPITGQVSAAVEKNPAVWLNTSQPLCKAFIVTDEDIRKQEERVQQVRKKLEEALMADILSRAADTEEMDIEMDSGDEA
UHRF1 binding – human UHRF1 methylated DNA binding inhibitors | Q96T88 | UHRF1 binding to methylated oligo, TR-FRET | inhibition, % at 4.4 µM | 0.75% of 370,000 active | AID 687016; in the data active = inhibition above about 21%;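 also: UHRF1 SRA domain binding a hemimethylated CpG hairpin DNA probe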
SIAE confirm – confirmation of human SIAE inhibitors; SIAE FP-Rh activity-based probe, fluorescence polarization; 13% of 2,300 active; shares compounds with SIAE primary; inhibition, % at 9.66 µM;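 active = mean inhibition of the replicates above the hit cutoff set in the primary screen, cut at about 17% in these data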;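 also: inhibitors lower polarization as more probe stays unbound to SIAE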
A number is an active result; – = inactive; · = not tested or not shown. This is a sample that favours compounds with a hit; in the whole collection about 3.3% have one here.

SMILES	TDP2 absorb	LEDGF integ inh	SIAE primary	PRMT1 inh	MBD2 DNA inh	UHRF1 binding	SIAE confirm
O=C(CCCCC(=O)NCCCc1ccccc1)NCCCc1ccccc1	–	–	–	–	–	–	·
C/C(=N\NC(=O)CCc1c[nH]c2ccccc12)c1ccc([N+](=O)[O-])cc1	–	–	17.8	–	–	–	–
COc1ccc(C2CC(=O)Nc3ccccc3S2(=O)=O)cc1OC (stereo not drawn)	–	–	18	–	–	–	–
O=C(Nc1ccc2ccccc2c1)c1cccc([N+](=O)[O-])c1	–	–	29	–	–	–	–
COc1ccc(-c2ccnc3nc(-n4cccc4)nn23)cc1	–	–	–	–	–	–	·
O=C(CSc1nnc(-c2ccncc2)n1-c1ccc(Cl)cc1)c1ccc(Cl)c(Cl)c1	–	–	–	–	–	–	·
O=C(N1CCC(C(O)(c2ccccc2)c2ccccc2)CC1)n1ncc(C(O)(c2ccccc2)c2ccccc2)n1	–	–	–	–	–	–	·
CC(C)[C@H](NC(=O)c1ccc(Cl)cc1Cl)C(=O)N1CCC[C@H]1C(=O)NCCc1ccccc1Cl	–	–	–	–	–	–	·
COc1cccc(NC(=O)n2ccc3ccc(-c4ccc5ccn(C(=O)Nc6cccc(OC)c6)c5c4)cc32)c1	–	–	–	–	–	–	·
CN(C(=O)[C@H]1O[C@@H](n2cnc3c(=O)[nH]c(N)nc32)[C@H](O)[C@@H]1O)C1CCCCC1	–	–	40.6	–	–	–	45.9
CN1C(=O)C[C@@](C#N)(C(=O)Nc2nc3ccc(F)cc3s2)[C@H]1c1ccccc1	–	–	–	–	–	–	·
CCCN1CC(=O)N2[C@H](C[C@@]3(n4ccc5ccccc54)c4ccccc4N(S(=O)(=O)c4ccccc4)[C@@H]23)C1=O	–	–	–	–	–	–	·
Cc1ccc(OCCOc2c(Cl)cc(Cl)cc2Cl)c([N+](=O)[O-])n1	–	–	–	–	–	–	·
O=C(NC1CCCC1)C1CCN(S(=O)(=O)c2ccc3[nH]c(=O)oc3c2)CC1	–	–	–	–	–	–	·
O=C(CSc1nnc(-c2ccccn2)n1-c1ccc(Cl)cc1)Nc1ccc2c(c1)OCCO2	–	–	–	–	–	–	·
O=C(Cc1ccccc1F)N1CCC(n2nnc3ncccc32)CC1	–	–	–	–	–	–	·
COc1ccc2c(c1OC)C(=O)OC2	–	–	–	–	–	–	·
O=C(Nc1cccc([N+](=O)[O-])c1)Nc1cccc([N+](=O)[O-])c1	–	–	–	–	–	–	·
Cc1ccc(CNC(=O)[C@H]2O[C@@H](n3ccc(N)nc3=O)[C@H](O)[C@@H]2O)o1	–	–	25	–	–	–	19
C/C(=N/Nc1ccc([N+](=O)[O-])cc1)c1ccc(C)cc1C	–	–	–	–	–	–	·
CCCCN(CC)CCCNC(=O)c1cn(C)c(=O)c2c1c1ccccc1n2C	–	–	19	–	–	–	–
CCNC(=S)N1CCc2cc(OC)c(OC)cc2C1COc1ccccc1OC (stereo not drawn)	–	–	18.2	–	–	–	–
CCCn1nc([N+](=O)[O-])c(C(C#N)c2nc3ccccc3o2)c(Cl)c1=O (stereo not drawn)	–	–	22.0	22.4	–	–	–
CCOC(=O)[C@@H](NC(=O)[C@@H]1CC=C[C@@H]2CCN(Cc3ccc(Cl)cc3)C(=O)[C@@H]21)C(C)C	–	–	–	–	–	–	·
Nc1nc(N)c2cc(CNc3ccc(Cl)c(Cl)c3)ccc2n1	–	–	39.4	–	–	21.6	46.1
SMILES	TDP2 absorb	LEDGF integ inh	SIAE primary	PRMT1 inh	MBD2 DNA inh	UHRF1 binding	SIAE confirm
CCC(=O)NC(c1ccc(Cl)cc1Cl)c1ccc2cccnc2c1O (stereo not drawn)	–	–	19	–	–	–	–
CC(=O)Nc1ccc(NC(=O)CNC(=O)c2sc3ccccc3c2Cl)cc1	–	–	–	–	–	–	·
Cc1cccc(Cn2cc(CN3CC(N(C)CCOC(=O)c4cc(C)cc(C)c4)CS3(=O)=O)nn2)c1 (stereo not drawn)	–	–	–	–	–	–	·
O=C(CSc1ccc(-c2cccnc2)nn1)N1CCCCCC1	–	–	27	–	–	–	–
O=C(CSc1nc2c(c(=O)n1-c1ccccc1)SCC2)NCC1CCCO1 (stereo not drawn)	–	–	31	–	–	–	–
COCCCN1C(=O)[C@H](CC(=O)NCc2cccc(C(F)(F)F)c2)[C@]2(C(=O)OC)CCCCC=C12	–	–	–	–	–	–	·
C#CCn1cc(/C=N/Nc2nc3ccccc3[nH]2)c2ccccc21	–	–	55	–	–	–	61
O=c1ccc2ccccc2c2ccccc12	–	–	–	–	–	–	·
N/C(=N\C(=O)OCc1ccccc1)N(Cc1ccccc1)C(C#CC1=CCCCC1)Cc1ccccc1 (stereo not drawn)	–	–	–	–	–	–	·
Cc1ccc(C(=O)NCc2cccc(C(F)(F)F)c2)cc1S(=O)(=O)N1CCCCC1	–	–	24.6	–	–	–	–
CC(=O)CC[C@@H]1CC[C@]2(CCCN(C(=O)C3CCCC3)C2)O1	–	–	–	–	–	–	·
Cn1c(=O)cc2c3c(c(N4CCCCC4)ccc31)C(=O)c1ccccc1-2	–	–	52.6	–	–	–	23.8
O=C(N/N=C/c1ccc(O)c2ncccc12)c1cccc(Br)c1	–	–	29	–	–	–	–
Cc1ccc(NC(=O)COC(=O)c2ccc([N+](=O)[O-])s2)c(C)c1	–	–	–	–	–	–	·
Cc1cc(C)nc(/N=C(\N)Nc2ccc3c(c2)OCCO3)n1	–	–	18	–	–	–	–
O=C(O)c1ccc(NCc2cccs2)cc1	–	–	17.9	–	–	–	–
Nc1nonc1N/N=C/c1c(O)ccc2ccccc12	–	–	17.5	–	–	–	–
COc1cccc(-c2cc(CNC(=O)[C@H]3O[C@@H](n4cnc5c(N)ncnc54)[C@H](O)[C@@H]3O)no2)c1	–	–	20	–	–	–	25
Cc1ccc(CN2CCCCC(NC(=O)c3cccc(C(F)(F)F)c3)C2=O)cc1 (stereo not drawn)	–	–	–	–	–	–	·
COc1ccc(Nc2cc(C)c3cc([N+](=O)[O-])ccc3n2)cc1	–	–	24.4	–	–	–	–
CC1CCCN(CCCNS(=O)(=O)c2cc3c(cc2Br)CCN3C(=O)C2CC2)C1 (stereo not drawn)	–	–	–	–	–	–	·
Cc1ccc(NC(=O)/C(C#N)=N/Nc2ccc(C(=O)O)cc2)c(C)c1	–	–	–	–	–	–	·
COc1cc(NS(=O)(=O)c2ccc(NC(=O)CCC(=O)O)cc2)nc(OC)n1	–	–	17.3	–	–	–	–
